Assay results from ChEMBL document CHEMBL1122443, “Synthesis and antitumor evaluation of selected 5,6-disubstituted 1(2)H-indazole-4,7-diones” (1983).
The source made the active and inactive calls. The rule behind the calls is not given here.

Experiments:
Mus musculus [1] = assay: Antitumor activity in CF1 mice bearing Ehrlich ascites carcinoma measured as ascites volume at 8 mg/kg; format: functional
How it was run: (§1)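 Male CF1 mice (22–25 g) received 2 × 10⁶ Ehrlich carcinoma cells ip on day 0. Dosing was ip daily on days 1–8, with sacrifice on day 9. Ascites fluid volume per mouse and ascrit (packed cell volume) were measured for each group. Vehicle was 0.05% Tween 80, or 5% absolute EtOH in 0.05% Tween 80, used for both compound and control. 6-Mercaptopurine was the positive control.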

Mus musculus [2] = assay: Antitumor activity in CF1 mice bearing Ehrlich ascites carcinoma measured as percent ascrit packed cell volume at 8 mg/kg; format: functional; how it was run: as §1
Mus musculus [3] = assay: Antitumor activity in CF1 mice bearing Ehrlich ascites carcinoma measured as ascites volume at 5 mg/kg; format: functional; how it was run: as §1
Mus musculus [4] = assay: Antitumor activity in CF1 mice bearing Ehrlich ascites carcinoma measured as survivors on day 9 at 8 mg/kg; 4/6; format: functional
Mus musculus [5] = assay: Antitumor activity in CF1 mice bearing Ehrlich ascites carcinoma measured as survivors on day 9 at 5 mg/kg; 4/6; format: functional
Mus musculus [6] = assay: Antitumor activity in CF1 mice bearing Ehrlich ascites carcinoma measured as survivors on day 9 at 3 mg/kg; 5/6; format: functional
Mus musculus [7] = assay: Antitumor activity in CF1 mice bearing Ehrlich ascites carcinoma measured as percentage inhibition at 5 mg/kg; format: functional
How it was run: (§2)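 Ehrlich ascites model in male CF1 mice (22–25 g): 2 × 10⁶ cells ip on day 0, ip dosing days 1–8, kill on day 9. Percent inhibition = 100 − [(treated volume × treated ascrit)/(control volume × control ascrit)]. Greater than 80% was taken as significant. Vehicle was 0.05% Tween 80, alone or with 5% absolute EtOH. 6-Mercaptopurine was the positive control.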

Mus musculus [8] = assay: Antitumor activity in CF1 mice bearing Ehrlich ascites carcinoma measured as percentage inhibition at 8 mg/kg; format: functional; how it was run: as §2
Mus musculus [9] = assay: Antitumor activity in CF1 mice bearing Ehrlich ascites carcinoma measured as percent ascrit packed cell volume at 5 mg/kg; format: functional; how it was run: as §1
Mus musculus [10] = assay: Antitumor activity in CF1 mice bearing Ehrlich ascites carcinoma measured as percent ascrit packed cell volume at 3 mg/kg; format: functional; how it was run: as §1
Mus musculus [11] = assay: Antitumor activity in CF1 mice bearing Ehrlich ascites carcinoma measured as ascites volume at 3 mg/kg; format: functional; how it was run: as §1
Mus musculus [12] = assay: Antitumor activity in CF1 mice bearing Ehrlich ascites carcinoma measured as percentage inhibition at 3 mg/kg; IA= inactive; format: functional, organism-based; parameters: dose 3 mg/kg
How it was run: (§3)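 In the Ehrlich ascites model, male CF1 mice (22–25 g) received 2 × 10⁶ cells ip on day 0 and compound ip on days 1–8, with a vehicle of 0.05% Tween 80 ± 5% EtOH. Ascites volume and ascrit were taken on day 9. % inhibition = 100 − [(vol × ascrit, treated)/(vol × ascrit, control)], with >80% taken as significant.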

Mus musculus [13] = assay: Antitumor activity in CF1 mice bearing Ehrlich ascites carcinoma measured as percent ascrit packed cell volume at 50 mg/kg; format: functional; how it was run: as §1
Mus musculus [14] = assay: Antitumor activity in CF1 mice bearing Ehrlich ascites carcinoma measured as percentage inhibition at 50 mg/kg; format: functional; how it was run: as §2
Mus musculus [15] = assay: Antitumor activity in CF1 mice bearing Ehrlich ascites carcinoma measured as ascites volume at 50 mg/kg; format: functional; how it was run: as §1
Mus musculus [16] = assay: Antitumor activity in 18 CF1 mice bearing Ehrlich ascites carcinoma measured as survivors on day 9 at 50 mg/kg; 16/18; format: functional
Mus musculus [17] = assay: Anti tumor activity in mice bearing lymphocytic leukemia P-388 at 1 mg/kg; format: functional
How it was run: (§4)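 Male BDF1 mice (20–23 g) were inoculated ip with 1 × 10⁶ P-388 leukemia cells on day 0. Compound was given ip once daily on days 1–14 in 0.05% Tween 80 vehicle, with a vehicle control group and 5-fluorouracil as positive control. Activity was scored as % T/C, average days survived treated/control, with >125% taken as significant.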

Mus musculus [18] = assay: Average days survived for treated / average days survived for control at 5 (mg/kg); 11/9.2; format: functional
Mus musculus [19] = assay: Average days survived for treated / average days survived for control at 0.5 (mg/kg); 10.5/9.2; format: functional
Mus musculus [20] = assay: Anti tumor activity in mice bearing lymphocytic leukemia P-388 at 3 mg/kg; format: functional; how it was run: as §4
Mus musculus [21] = assay: Antitumor activity in CF1 mice bearing Ehrlich ascites carcinoma measured as survivors on day 9 at 5 mg/kg; 6/6; format: functional
Mus musculus [22] = assay: Antitumor activity in CF1 mice bearing Ehrlich ascites carcinoma measured as percent ascrit packed cell volume at 1 mg/kg; format: functional
How it was run: (§5)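 CF1 male mice (22–25 g) were inoculated ip with 2 × 10⁶ Ehrlich cells on day 0 and treated ip on days 1–8 in 0.05% Tween 80 or 5% EtOH/0.05% Tween 80 vehicle. On day 9 the mice were sacrificed, and the ascrit (packed cell volume) of the ascites fluid was determined.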

Mus musculus [23] = assay: Average days survived for treated / average days survived for control at 2 (mg/kg); 12.6/9.2; format: functional
Mus musculus [24] = assay: Anti tumor activity in mice bearing lymphocytic leukemia P-388 at 10 mg/kg; Toxic; format: functional, organism-based; parameters: dose 10 mg/kg; how it was run: as §4
Mus musculus [25] = assay: Antitumor activity in CF1 mice bearing Ehrlich ascites carcinoma measured as survivors on day 9 at 1 mg/kg; 6/6; format: functional
Mus musculus [26] = assay: Antitumor activity in CF1 mice bearing Ehrlich ascites carcinoma measured as ascites volume at 0.5 mg/kg; format: functional
How it was run: (§6)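 Ehrlich ascites cells (2 × 10⁶) were implanted ip in male CF1 mice (22–25 g) on day 0. Dosing was ip on days 1–8 in 0.05% Tween 80 or 5% EtOH/0.05% Tween 80, with vehicle controls. Mice were killed on day 9, and ascites fluid volume per mouse was measured.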

Mus musculus [27] = assay: Anti tumor activity in mice bearing lymphocytic leukemia P-388 at 2 mg/kg; format: functional; how it was run: as §4
Mus musculus [28] = assay: Average days survived for treated / average days survived for control at 3 (mg/kg); 10.2/9.2; format: functional
Mus musculus [29] = assay: Average days survived for treated / average days survived for control at 1 (mg/kg); 13.3/9.2; format: functional
Mus musculus [30] = assay: Antitumor activity in CF1 mice bearing Ehrlich ascites carcinoma measured as percent ascrit packed cell volume at 0.5 mg/kg; format: functional; how it was run: as §5
Mus musculus [31] = assay: Anti tumor activity in mice bearing lymphocytic leukemia P-388 at 0.5 mg/kg; format: functional; how it was run: as §4
Mus musculus [32] = assay: Antitumor activity in CF1 mice bearing Ehrlich ascites carcinoma measured as survivors on day 9 at 0.5 mg/kg; 5/6; format: functional
Mus musculus [33] = assay: Antitumor activity in CF1 mice bearing Ehrlich ascites carcinoma measured as percentage inhibition at 0.5 mg/kg; IA= inactive; format: functional, organism-based; parameters: dose 0.5 mg/kg; how it was run: as §3
Mus musculus [34] = assay: Anti tumor activity in mice bearing lymphocytic leukemia P-388 at 5 mg/kg; format: functional; how it was run: as §4
Mus musculus [35] = assay: Antitumor activity in CF1 mice bearing Ehrlich ascites carcinoma measured as percentage inhibition at 1 mg/kg; format: functional; how it was run: as §3
Mus musculus [36] = assay: Antitumor activity in CF1 mice bearing Ehrlich ascites carcinoma measured as ascites volume at 1 mg/kg; format: functional; how it was run: as §6

`CC(=O)NC1=C(Cl)C(=O)c2c(cnn2C(C)=O)C1=O` showed an ascites volume (Mus musculus [1]) of 0.75 ml mouse-1, a packed cell volume (Mus musculus [2]) of 31.7% and an ascites volume (Mus musculus [3]) of 0.3 ml mouse-1. The Survivors (Mus musculus [4]) was 4, the Survivors (Mus musculus [5]) was 4 and the Survivors (Mus musculus [6]) was 5. It also gave an inhibition in vivo at 5 mg/kg (Mus musculus [7]) of 95.6%, an inhibition in vivo at 8 mg/kg (Mus musculus [8]) of 25.5% and a packed cell volume (Mus musculus [9]) of 5.9%. For the same compound, the packed cell volume (Mus musculus [10]) was 45.5%, the ascites volume (Mus musculus [11]) was 2.9 ml mouse-1 and the inhibition (Mus musculus [12]) was “inactive”.

Work on `Sc1ncnc2nc[nH]c12` [MERCAPTOPURINE ANHYDROUS] yielded a packed cell volume (Mus musculus [13]) of 10.5%, an inhibition in vivo at 50 mg/kg (Mus musculus [14]) of 96.3% and an ascites volume (Mus musculus [15]) of 0.2 ml mouse-1. For the same compound, the Survivors (Mus musculus [16]) was 16.

For `O=C1C(N2CC2)=C(Cl)C(=O)c2n[nH]cc21`, the T/C (Mus musculus [17]) was 145%, the “Average survival (days)” value (Mus musculus [18]) was 11 and the ascites volume (Mus musculus [3]) was 0.15 ml mouse-1. For the same compound, the “Average survival (days)” value (Mus musculus [19]) was 10.5, the T/C (Mus musculus [20]) was 111% and the Survivors (Mus musculus [21]) was 6. The packed cell volume (Mus musculus [22]) was 5.8%, the “Average survival (days)” value (Mus musculus [23]) was 12.6 and the T/C (Mus musculus [24]) was “Toxic”. For the same compound, the inhibition in vivo at 5 mg/kg (Mus musculus [7]) was 92.5%, the Survivors (Mus musculus [25]) was 6 and the ascites volume (Mus musculus [26]) was 0.38 ml mouse-1. The T/C (Mus musculus [27]) was 137%, the “Average survival (days)” value (Mus musculus [28]) was 10.2 and the “Average survival (days)” value (Mus musculus [29]) was 13.3. The packed cell volume (Mus musculus [30]) was 44%, the T/C (Mus musculus [31]) was 114% and the Survivors (Mus musculus [32]) was 5. For the same compound, the packed cell volume (Mus musculus [9]) was 49.4%, the inhibition (Mus musculus [33]) was “inactive” and the T/C (Mus musculus [34]) was 120%. The inhibition in vivo at 1 mg/kg (Mus musculus [35]) was 95% and the ascites volume (Mus musculus [36]) was 0.32 ml mouse-1.
